Test results reported in paper PMC2805920 (Biochemical Journal, 2009).

Experiments:
130nt-RNA = assay: EMSA, binding to 32P-labelled 130nt-RNA; design: species or system Trypanosoma cruzi; conditions: peptide 9 to 30 μM
Outline: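 The probe was a T7 transcript radiolabelled with [α-32P]UTP, gel-purified and desalted on Sephadex G-50. Probe (0.72 nM) was incubated with increasing peptide for 30 min at 37 °C. Peptide stocks were 500 μM in PBS with 30 μM ZnCl2. Gels were dried and phosphorimaged. Kd is the peptide concentration giving 50 % RNA bound, from a Hill-equation fit.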

135nt-ssDNA = assay: EMSA, binding to 32P-labelled 135nt-ssDNA; design: species or system Trypanosoma cruzi
135bp-dsDNA = assay: EMSA, binding to 32P-labelled 135bp-dsDNA; design: species or system Trypanosoma cruzi; conditions: peptide 0.9-30 μM
29/mm29c DNA duplex = assay: DNA-melting assay on mismatched duplex; type: biochemical; conditions: 1 μM peptide, 32P-29mer/mm29c duplex
Outline: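 A 32P-29mer and its complementary strand carrying four internal mismatches (mm29c) were annealed in water: 5 min at 95 °C, NaCl added to 50 mM, then slowly cooled to 22 °C. It was incubated 5 min at 25–55 °C, sampled every 5 °C into ice-cold tRNA/SDS/Ficoll stop mix, run on native 15 % PAGE and phosphorimaged.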

stable duplexes = conditions: read-out: Conc50, concentration required to reach the formation of 50% of stable duplexes as a measure of NAC activity; NO = no observed activity; cited from earlier work

| RNA-binding affinity (in words) (130nt-RNA) | ssDNA-binding affinity (in words) (135nt-ssDNA) | dsDNA-binding affinity (in words) (135bp-dsDNA) | Substance | effect on the Tm of the mismatched DNA duplex (in words) (29/mm29c DNA duplex) | EC50 (stable duplexes) |
| --- | --- | --- | --- | --- | --- |
| complete loss of affinity | very low affinity | no affinity | LT……CPHCDSTLTGFSGLVSHCRSFHP [compound 5032] | does not have any influence on the Tm | > 30 µM |
| eliminated | – | complete loss of binding affinity | TVPPSAREEDVSPV…TLTRRRKEKC [compound 5030] | does not have any influence on the Tm | > 30 µM |
